Reference: ChEMBL document CHEMBL4177655, “Synthesis and biological evaluation of Santacruzamate-A based analogues” (Bioorg Med Chem, 2017)
Active and inactive are the calls of the source. The calls are words filed in the database; no cut-off is given here.

Legend:
HCT-116 [1] = assay: Antiproliferative activity against human HCT116 cells after 24 hrs by MTT assay; format: functional, cell-based; conditions: HCT-116, 24 h
HCT-116 [2] = assay: Antiproliferative activity against human HCT116 cells after 72 hrs by MTT assay; format: functional, cell-based; conditions: HCT-116, 72 h
HCT-116 [3] = assay: Antiproliferative activity against human HCT116 cells after 48 hrs by MTT assay; format: functional, cell-based; conditions: HCT-116, 48 h
[4] = molecular target: Histone deacetylase 2 (Homo sapiens) (UniProt Q92769); assay: Inhibition of full-length human recombinant HDAC2 expressed in baculovirus infected Sf9 insect cells preincubated for 16 hrs measured every 5 mins by fluorescence assay
[5] = molecular target: T1, Histone deacetylase (Homo sapiens) (UniProt Q13547+O15379+Q9UBN7+Q92769+Q9UQL6+Q8WUI4+Q9BY41+Q96DB2+P56524+Q9UKV0+Q969S8); assay: Inhibition of HDAC in human HCT116 cells assessed as reduction in acetyl-histone-H4 levels at 10 uM after 24 hrs by Western blot analysis relative to control; format: cell-based
Method in brief: (§1)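 HCT116 cells were treated 24 h at 10 µM, with DMSO vehicle as control. Total lysates (protein by Bradford against a BSA standard, ~30 µg loaded) were run on 15% SDS-PAGE under reducing conditions and transferred to nitrocellulose. Membranes were blocked in 5% milk, then probed with anti-acetyl-histone H3 or H4, with GAPDH as loading control. Detection by HRP secondary and ECL. Three experiments.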

[6] = molecular target: T2, Histone deacetylase 3/Nuclear receptor corepressor 2 (HDAC3/NCoR2) (Homo sapiens) (UniProt O15379+Q9Y618); assay: Inhibition of human full length C-terminal His-tagged HDAC3/N-terminal GST-tagged human NCOR2 (395 to 489 residues) co-expressed in baculovirus infected Sf9 insect cells preincubated for 16 hrs measured every 5 mins by fluorescence assay
[7] = molecular target: Histone deacetylase 1 (Homo sapiens) (UniProt Q13547); assay: Inhibition of full-length recombinant HDAC1 (unknown origin) expressed in baculovirus infected Sf9 insect cells preincubated for 16 hrs measured every 5 mins by fluorescence assay
[8] = molecular target: T1, Histone deacetylase (Homo sapiens); assay: Inhibition of HDAC in human HCT116 cells assessed as reduction in acetyl-histone-H3 levels at 10 uM after 24 hrs by Western blot analysis relative to control; format: cell-based; method in brief: as §1
[9] = molecular target: T2, Histone deacetylase 3/Nuclear receptor corepressor 2 (HDAC3/NCoR2) (Homo sapiens); assay: Inhibition of human full length C-terminal His-tagged HDAC3/N-terminal GST-tagged human NCOR2 (395 to 489 residues) co-expressed in baculovirus infected Sf9 insect cells measured every 5 mins by fluorescence assay
[10] = molecular target: T3, Protein deacetylase HDAC6 (Homo sapiens) (UniProt Q9UBN7); assay: Inhibition of full-length recombinant HDAC6 (unknown origin) expressed in baculovirus infected Sf9 insect cells measured every 5 mins by fluorescence assay
T3 sequence (whole entry): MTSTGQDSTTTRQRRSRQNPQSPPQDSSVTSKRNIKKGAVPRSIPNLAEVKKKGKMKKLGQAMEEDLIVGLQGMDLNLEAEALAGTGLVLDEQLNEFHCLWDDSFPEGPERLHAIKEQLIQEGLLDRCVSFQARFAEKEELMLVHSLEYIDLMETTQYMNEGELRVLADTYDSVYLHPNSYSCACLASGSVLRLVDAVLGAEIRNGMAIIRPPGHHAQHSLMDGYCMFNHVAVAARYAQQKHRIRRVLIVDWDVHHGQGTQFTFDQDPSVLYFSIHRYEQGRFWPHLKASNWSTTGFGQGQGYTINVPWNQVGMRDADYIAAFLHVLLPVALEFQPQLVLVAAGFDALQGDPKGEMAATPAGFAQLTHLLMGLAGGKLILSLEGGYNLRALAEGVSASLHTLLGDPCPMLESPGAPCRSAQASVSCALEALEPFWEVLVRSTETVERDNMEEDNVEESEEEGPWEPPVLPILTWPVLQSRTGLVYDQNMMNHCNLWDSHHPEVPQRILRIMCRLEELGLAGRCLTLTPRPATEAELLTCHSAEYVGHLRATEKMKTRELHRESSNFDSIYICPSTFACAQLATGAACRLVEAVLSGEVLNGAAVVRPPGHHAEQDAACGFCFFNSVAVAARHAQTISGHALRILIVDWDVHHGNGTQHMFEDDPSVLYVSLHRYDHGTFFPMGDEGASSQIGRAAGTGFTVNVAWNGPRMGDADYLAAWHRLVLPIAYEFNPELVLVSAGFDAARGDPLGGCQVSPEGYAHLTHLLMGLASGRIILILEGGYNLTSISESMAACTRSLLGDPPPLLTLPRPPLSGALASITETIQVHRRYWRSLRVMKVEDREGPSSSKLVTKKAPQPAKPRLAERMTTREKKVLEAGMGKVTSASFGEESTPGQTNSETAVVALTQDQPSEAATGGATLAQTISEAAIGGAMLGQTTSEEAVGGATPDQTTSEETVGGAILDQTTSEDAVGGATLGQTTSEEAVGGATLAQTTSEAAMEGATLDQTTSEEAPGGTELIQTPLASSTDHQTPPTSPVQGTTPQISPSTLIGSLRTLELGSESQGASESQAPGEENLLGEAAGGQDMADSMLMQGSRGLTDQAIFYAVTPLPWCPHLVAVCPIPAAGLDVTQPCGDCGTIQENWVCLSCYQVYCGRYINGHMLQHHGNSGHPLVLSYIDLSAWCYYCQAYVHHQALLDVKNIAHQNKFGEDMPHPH

[11] = molecular target: T4, Histone deacetylase 8 (Homo sapiens) (UniProt Q9BY41); assay: Inhibition of human full-length recombinant C-termianl His-tagged HDAC8 expressed in baculovirus infected Sf9 insect cells measured every 5 mins by fluorescence assay
T4 sequence (whole entry): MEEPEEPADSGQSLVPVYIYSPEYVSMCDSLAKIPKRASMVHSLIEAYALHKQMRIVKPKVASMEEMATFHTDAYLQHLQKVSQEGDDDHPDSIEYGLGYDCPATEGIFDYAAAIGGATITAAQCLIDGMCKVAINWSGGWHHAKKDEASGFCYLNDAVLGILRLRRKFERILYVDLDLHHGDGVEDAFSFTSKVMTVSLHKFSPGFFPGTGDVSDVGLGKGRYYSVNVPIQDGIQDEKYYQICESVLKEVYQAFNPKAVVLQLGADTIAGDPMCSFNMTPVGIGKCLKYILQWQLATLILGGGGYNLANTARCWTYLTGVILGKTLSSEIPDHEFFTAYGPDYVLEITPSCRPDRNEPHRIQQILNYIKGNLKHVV

[12] = molecular target: Histone deacetylase 1 (Homo sapiens) (UniProt Q13547); assay: Inhibition of full-length recombinant HDAC1 (unknown origin) expressed in baculovirus infected Sf9 insect cells measured every 5 mins by fluorescence assay

Sequence of Histone deacetylase 1 (Homo sapiens) (Q13547 whole entry): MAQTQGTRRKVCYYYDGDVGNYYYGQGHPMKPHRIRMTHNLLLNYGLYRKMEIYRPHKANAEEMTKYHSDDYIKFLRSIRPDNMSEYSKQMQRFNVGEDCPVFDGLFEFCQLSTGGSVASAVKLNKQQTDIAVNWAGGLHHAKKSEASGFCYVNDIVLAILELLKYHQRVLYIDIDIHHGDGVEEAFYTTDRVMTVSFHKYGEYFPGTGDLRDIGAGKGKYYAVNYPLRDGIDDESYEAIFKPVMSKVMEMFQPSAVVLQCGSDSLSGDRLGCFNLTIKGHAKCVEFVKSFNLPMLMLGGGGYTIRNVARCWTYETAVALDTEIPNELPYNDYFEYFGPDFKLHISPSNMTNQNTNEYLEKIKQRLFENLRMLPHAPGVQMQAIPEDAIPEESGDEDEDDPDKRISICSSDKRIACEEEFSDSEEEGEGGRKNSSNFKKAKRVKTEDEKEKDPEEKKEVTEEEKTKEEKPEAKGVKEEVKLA
Sequence of Histone deacetylase 2 (Homo sapiens) (Q92769 whole entry): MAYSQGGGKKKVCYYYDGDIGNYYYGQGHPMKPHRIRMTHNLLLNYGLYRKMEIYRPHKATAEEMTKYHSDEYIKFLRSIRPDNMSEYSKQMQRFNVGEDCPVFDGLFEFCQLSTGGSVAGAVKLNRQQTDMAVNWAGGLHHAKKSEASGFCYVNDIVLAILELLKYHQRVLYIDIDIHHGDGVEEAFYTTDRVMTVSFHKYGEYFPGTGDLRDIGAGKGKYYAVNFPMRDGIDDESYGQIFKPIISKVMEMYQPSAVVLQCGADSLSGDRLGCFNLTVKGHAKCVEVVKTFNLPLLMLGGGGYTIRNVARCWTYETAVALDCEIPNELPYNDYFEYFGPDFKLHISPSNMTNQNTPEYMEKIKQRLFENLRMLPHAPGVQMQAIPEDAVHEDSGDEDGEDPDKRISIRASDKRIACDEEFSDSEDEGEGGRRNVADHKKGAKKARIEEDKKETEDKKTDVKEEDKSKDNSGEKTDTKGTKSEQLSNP

SMILES	IC50 (HCT-116 [1])	IC50 (HCT-116 [2])	IC50 (HCT-116 [3])	other results
CCOC(=O)NCCCC(=O)NCc1ccccc1	> 50 µM	0.615 µM		
CCOC(=O)NCCCC(=O)NCCc1cccc(F)c1	> 50 µM	5 to 10 µM	0.825 µM	
CCOC(=O)NCCCC(=O)NCCc1cccc(O)c1	> 50 µM	1 to 5 µM	0.476 µM	inhibition [4]: inactive; inhibition [5]: inactive; inhibition [6]: inactive; inhibition [7]: inactive; inhibition [8]: inactive; inhibition [9]: inactive; inhibition [10]: inactive; inhibition [11]: inactive; inhibition [12]: inactive
O=C(CCCNC(=O)C(=O)O)NCCc1ccccc1	> 50 µM		> 50 µM	
O=C(CCCNC(=O)C(=O)O)NCCc1cccc(F)c1	> 50 µM			
CCOC(=O)NCCCC(=O)NCCCc1ccccc1	> 50 µM	> 50 µM	> 50 µM	
O=C(CCCNC(=O)C(=O)O)NCCc1c[nH]c2ccccc12	< 50 µM			
O=C(CCCNC(=O)C(=O)O)NCCCc1ccccc1	> 50 µM			
O=C(CCCNC(=O)C(=O)O)NCCc1cccc(O)c1	> 50 µM		> 50 µM	
CCOC(=O)NCCCC(=O)NCCc1ccccc1	> 50 µM	> 50 µM	> 50 µM	inhibition [4]: inactive; inhibition [6]: inactive; inhibition [7]: inactive; inhibition [9]: inactive; inhibition [10]: inactive; inhibition [11]: inactive; inhibition [12]: inactive
O=C(CCCNC(=O)C(=O)O)Nc1ccccc1	0.814 µM		> 50 µM	inhibition [5]: inactive; inhibition [8]: inactive
